Source: article PMC9201701 (RSC Advances, 2022)
Entries after “also recorded” stand apart in the source; their conditions may differ.

Columns and labels:
HCT-116 = assay: MTT cytotoxicity assay, HCT-116; assay type: cell-based, human; details: for Cytotoxicity IC50, HCT-116: 72 hours, MTT assay; for IC50: Homo sapiens, HCT-116, 72 h, read-out: Cytotoxicity IC50, HCT-116
HT-29 = assay: MTT cytotoxicity assay, HT-29; assay type: cell-based, human; details: for Cytotoxicity IC50, HT-29: 72 hours, MTT assay; for IC50: Homo sapiens, HT-29, 72 h, read-out: Cytotoxicity IC50, HT-29
MCF-7 = assay: MTT cytotoxicity assay, MCF-7; assay type: cell-based, human; details: for Cytotoxicity IC50, MCF-7: 72 hours, MTT assay; for IC50: Homo sapiens, MCF7, 72 h, read-out: Cytotoxicity IC50, MCF-7
vero cells = assay: MTT cytotoxicity assay, vero cells; assay type: cell-based, African Green Monkey; details: for Cytotoxicity IC50, Vero cell: 72 hours, MTT assay
[1] = test system: HCT-116, HT-29, MCF-7 and vero cell lines; assay: MTT cytotoxicity assay, stated over all four cell lines; assay type: cell-based; details: for Cytotoxicity against all tested cell lines, in words: HCT-116, HT-29, MCF-7 and vero cells; for IC50: read-out: IC50 range over all cell lines
Procedure, shortened: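 Cells grown in RPMI 1640 with 10% FBS, penicillin and streptomycin at 37 °C, 5% CO2. Solvent controls got 1:1 DMSO/EtOH. After exposure, medium replaced with fresh medium containing MTT (0.5 mg mL−1 in PBS) for 2 h. […] Viability % = sample/control (A550−A655) × 100. Four replicates.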

HeLa cells = details: read-out: Cytotoxicity IC50, HeLa cells; ref 9 (Posri et al., 2021); cited from earlier work
[2] = MTT cytotoxicity assay, vero cells; assay type: cell-based, African Green Monkey; details: African green monkey, Vero cells (normal kidney cells)
Pythium insidiosum = details: compared with amphotericin-B standard; cited from earlier work
HepG2 cell line = details: read-out: Cytotoxicity IC50, HepG2 cell line; cited from earlier work
KB = details: read-out: Cytotoxicity IC50, KB; cited from earlier work
HeLa = details: read-out: Cytotoxicity IC50, HeLa; cited from earlier work
MRC-5 = details: read-out: Cytotoxicity IC50, MRC-5; cited from earlier work

Compound	Cytotoxicity IC50, HT-29 (HT-29)	IC50 (HCT-116)	IC50 (HT-29)	IC50 (MCF-7)	IC50 at 72 h [2]	IC50 [1]	also measured
COc1cc(O)c2c(c1)OCC(c1cc(OC)c(OC)cc1OC)C2=NN (stereo not drawn) [Compound 14, 5-Hydroxy-7,2′,4′,5′-tetramethoxyisoflavanone hydrazone]	Inactive						Cytotoxicity IC50, HCT-116 (HCT-116): Inactive; Cytotoxicity IC50, MCF-7 (MCF-7): Inactive; Cytotoxicity IC50, Vero cell (vero cells): Inactive; Cytotoxicity against all tested cell lines, in words [1]: inactive
CC(C)=CCC/C(C)=C/Cc1c(O)ccc2c1OC[C@H]1c3cc4c(cc3O[C@@H]21)OCO4 [R,R-Velucarpin A]							IC50 (HeLa cells): 10.9 ± 0.42 µM
COc1cc(OC)c2c(=O)c(-c3cc(OC)c(OC)cc3OC)coc2c1 [Compound 6, 5,7,2′,4′,5′-Pentamethoxyisoflavone]		178 ± 2.23 µM	154 ± 12.1 µM	98.5 ± 15.4 µM	> 269 µM		Cytotoxicity against all tested cell lines, in words [1]: weak activity
COc1cc(C2COc3cc(O)cc(O)c3C2=O)c(OC)cc1O (stereo not drawn) [Compound 8, 5,7,4′-Trihydroxy-2′,5′-dimethoxyisoflavanone]		92.7 ± 1.84 µM	69.9 ± 6.47 µM	148 ± 1.96 µM	93.6 ± 10.2 µM	69 to 147 µM	
5-Hydroxy-7,4′-dimesyl-2′,5′-dimethoxyisoflavone [Compound 2]	Inactive						Cytotoxicity IC50, HCT-116 (HCT-116): Inactive; Cytotoxicity IC50, MCF-7 (MCF-7): Inactive; Cytotoxicity IC50, Vero cell (vero cells): Inactive
COc1ccc(C2COc3cc(O)ccc3C2)c(O)c1 (single isomer, unassigned; (-)) [(−)-vestitol]							Antifungal activity against Pythium insidiosum (Pythium insidiosum): strongest antifungal activity
COc1cc(OC)c2c(c1)OCC(c1cc(OC)c(OC)cc1OC)C2 (stereo not drawn) [Compound 11, 5,7,2′,4′,5′-Pentamethoxyisoflavan]		28.9 ± 3.19 µM	29.38 ± 0.08 µM	21.1 ± 2.61 µM	31.1 ± 4.99 µM	19 to 37 µM	
COc1cc(O)c2c(c1)OCC(c1cc(OC)c(OC)cc1OC)C2=O (stereo not drawn) [Compound 9, 5-Hydroxy-7,2′,4′,5′-tetramethoxyisoflavanone]		37.1 ± 1.28 µM	19.2 ± 1.86 µM	31 ± 1.89 µM	33.5 ± 1.25 µM	19 to 37 µM	
COc1cc(OC)c2c(c1)OCC(c1cc(OC)c(OC)cc1OC)C2=O (stereo not drawn) [Compound 10, 5,7,2′,4′,5′-Pentamethoxyisoflavanone]	Inactive	30.3 ± 1.15 µM		73.8 ± 0.77 µM	116 ± 20.2 µM		Cytotoxicity against normal cells (vero cell line), in words (vero cells; vero cell line): weak cytotoxicity; also recorded: weak activity
C=C(C)[C@H]1Cc2c(ccc3c2O[C@@H]2COc4cc(OC)c(OC)cc4[C@]2(O)C3=O)O1 [(−)-12α-hydroxyrotenone]							IC50 (HepG2 cell line): 18 ± 1.51 µM
COc1cc(O)c2c(=O)c(-c3cc(OC)c(OC)cc3OC)coc2c1 [Compound 5, 5-Hydroxy-7,2′,4′,5′-tetramethoxyisoflavone]		19 ± 0.7 µM	10.8 ± 1.65 µM	12.5 ± 0.7 µM	13.5 ± 0.84 µM	10 to 19 µM	
COc1cc(-c2coc3cc(O)cc(O)c3c2=O)c(OC)cc1O [Compound 1, Olibergin A]		79.2 ± 4.78 µM	32.2 ± 1.73 µM	72.1 ± 1.12 µM	88.8 ± 4.33 µM		Cytotoxicity against all tested cell lines, in words [1]: weak activity; IC50 (KB): 48.1 µM; IC50 (HeLa): 59.8 µM; IC50 (MRC-5): 25 µM
COc1cc(-c2coc3cc(OC(C)=O)cc(O)c3c2=O)c(OC)cc1OC(C)=O [Compound 3, 7,4′-Diacetoxy-5-hydroxy-2′,5′-dimethoxyisoflavone]	Inactive				112 ± 12.3 µM		Cytotoxicity IC50, HCT-116 (HCT-116): Inactive; Cytotoxicity IC50, MCF-7 (MCF-7): Inactive
7,4′-Dibutoxy-5-hydroxy-2′,5′-dimethoxyisoflavone [Compound 4]	Inactive						Cytotoxicity IC50, HCT-116 (HCT-116): Inactive; Cytotoxicity IC50, MCF-7 (MCF-7): Inactive; Cytotoxicity IC50, Vero cell (vero cells): Inactive
COc1cc(O)c2c(c1)OCC(c1cc(OC)c(OC)cc1OC)C2=NO (stereo not drawn) [Compound 15, 5-Hydroxy-7,2′,4′,5′-tetramethoxyisoflavanone oxime]		26.4 ± 0.05 µM	38.6 ± 2.77 µM	28.9 ± 3.94 µM	29.8 ± 4.85 µM	26 to 38 µM	
